The record followed here is ChEMBL document CHEMBL2203168, “Amine linked flavonoid dimers as modulators for P-glycoprotein-based multidrug resistance: structure-activity relationship and mechanism of modulation” (J Med Chem, 2012).

Values after ≈ are worked out from the molar mass of the structure shown.

The subject of one series is L929. The experiment in a line: Cytotoxicity against mouse L929 cells after 72 hrs. It counts as cell-based. The settings on record: L929, 72 h. The method in brief:
(§1)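 Cells seeded at 1 × 10⁴ per well in supplemented DMEM and given graded doses of dimer for 72 h at 37 °C, 5% CO₂. Survival measured and IC50 derived. N = 1–3 independent experiments, mean ± SEM.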

Series [1] can be described thus: Reversal of P-gp-mediated paclitaxel-resistance in human LCC6MDR cells after 5 days by MTS assay. The series is classed as cell-based. The settings on record: 120 h. A general note: Tetrazolium dyes change colour on reduction, which living cells bring about.
For series [2], the species on record is Homo sapiens. The series can be described thus: Inhibition of P-gp-mediated paclitaxel resistance in human LCC6MDR cells assessed as fold decrease in paclitaxel IC50 for cytotoxic activity at 1 uM after 5 days by MTS assay relative to parental cells. It counts as cell-based.
For series [3], the species on record is Homo sapiens. The series can be described thus: Inhibition of P-gp-mediated paclitaxel resistance in human LCC6MDR cells assessed as fold decrease in paclitaxel IC50 for cytotoxic activity at 0.5 uM after 5 days by MTS assay relative to parental cells. It counts as cell-based.
The nature of series [4]: Therapeutic index, ratio of IC50 for L929 cells to EC50 for reversing paclitaxel resistance in human MDA435/LCC6MDR cells. The series is classed as cell-based. The settings on record: L929 cells (IC50) and MDA435/LCC6MDR cells (EC50).
Another series relates to MDR. The series can be described thus: Cytotoxicity against human MDA435/LCC6MDR cells expressing MDR after 72 hrs. The series is classed as functional, cell-based. The procedure, abridged: as §1
Series [5] in a line: Cytotoxicity against human LCC-6 cells after 72 hrs. It counts as functional, cell-based. The settings on record: LCC-6, 72 h. The procedure, abridged:
as §1

Series [6] deals with T1, ATP-dependent translocase ABCB1 (Homo sapiens, UniProt P08183). The experiment in a line: Competitive inhibition of P-gp overexpressed in human MDA435/LCC6MDR cells assessed as accumulation of doxorubicin by Dixon plot analysis. The series is classed as cell-based.
Series [7] in a line: Reversal of P-gp-mediated vinblastin-resistance in human LCC6MDR cells after 5 days by MTS assay. The settings on record: 120 h. The series is classed as cell-based.
A short description of series [8]: Reversal of P-gp-mediated doxorubicin-resistance in human LCC6MDR cells after 5 days by MTS assay. The series is classed as cell-based. The settings on record: 120 h.
Series [9] has as its target T1, ATP-dependent translocase ABCB1. The experiment in a line: Competitive inhibition of P-gp overexpressed in human MDA435/LCC6MDR cells assessed as accumulation of doxorubicin by Lineweaver-Burk plot analysis. The series is classed as cell-based.
The next series has as its target P-gp (ABCB1) (Homo sapiens, UniProt P08183). The experiment in a line: Increase in human P-gp ATPase activity at 200 uM by luciferase assay relative to basal level. The settings on record: read-out: FC. The procedure, abridged:
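Human P-gp membrane fraction (about 25 μg) incubated with compound at 200 μM, 0.5% DMSO basal or 100 μM vanadate. Reaction started with 5 mM MgATP, 1 h at 37 °C. Remaining ATP read by luciferase luminescence after 20 min at room temperature. Activity normalized to basal and given as stimulation fold. N = 2.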

The target of series [10] is T1, ATP-dependent translocase ABCB1. The series can be described thus: Inhibition of P-gp overexpressed in human MDA435/LCC6MDR cells assessed as accumulation of doxorubicin after 150 mins by fluorescence spectrophotometric analysis. The series is classed as cell-based. The settings on record: 2.5 h. The method in brief: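 1 × 10⁶ LCC6MDR or LCC6 cells incubated with 20 μM DOX and graded modulator for 150 min at 37 °C, with 0.4% DMSO as negative control. Cells washed and lysed in 0.75 M HCl, 0.2% Triton X-100 in isopropanol. DOX fluorescence read at ex 460/em 610 nm. N = 2–5.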

Series [11] in a line: Reversal of P-gp-mediated daunorubicin-resistance in human LCC6MDR cells after 5 days by MTS assay. The series is classed as cell-based. The settings on record: 120 h.
Series [12] in a line: Reversal of P-gp-mediated vincristine-resistance in human LCC6MDR cells after 5 days by MTS assay. It counts as cell-based. The settings on record: 120 h.
Series [13] has as its target T2, Broad substrate specificity ATP-binding cassette transporter ABCG2 (Homo sapiens, UniProt Q9UNQ0).
T2 sequence (Q9UNQ0 whole entry): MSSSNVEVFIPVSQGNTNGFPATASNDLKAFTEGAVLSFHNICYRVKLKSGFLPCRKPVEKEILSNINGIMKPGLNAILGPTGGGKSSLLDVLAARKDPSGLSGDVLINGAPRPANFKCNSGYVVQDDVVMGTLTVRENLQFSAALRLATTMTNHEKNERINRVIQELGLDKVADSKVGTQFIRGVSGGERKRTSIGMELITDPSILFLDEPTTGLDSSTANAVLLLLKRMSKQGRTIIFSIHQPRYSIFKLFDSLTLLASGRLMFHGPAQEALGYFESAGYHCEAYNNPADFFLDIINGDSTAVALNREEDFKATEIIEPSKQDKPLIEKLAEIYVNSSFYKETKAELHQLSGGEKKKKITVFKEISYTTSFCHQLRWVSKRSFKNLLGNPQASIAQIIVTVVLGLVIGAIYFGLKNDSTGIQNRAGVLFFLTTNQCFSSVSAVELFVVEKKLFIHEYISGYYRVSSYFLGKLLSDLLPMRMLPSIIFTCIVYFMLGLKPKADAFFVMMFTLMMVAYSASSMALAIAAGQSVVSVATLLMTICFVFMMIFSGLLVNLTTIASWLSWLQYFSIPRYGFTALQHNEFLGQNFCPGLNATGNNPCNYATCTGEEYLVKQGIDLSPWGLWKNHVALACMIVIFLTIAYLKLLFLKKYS
The series can be described thus: Inhibition of BCRP-mediated topotecan resistance in human HEK293/R2 cells assessed as fold decrease in topotecan IC50 for cytotoxic activity at 0.5 uM after 5 days by MTS assay relative to parental cell. The series is classed as cell-based. The settings on record: hek293/r2, 120 h. The method in brief:
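Viability read by MTS. Topotecan IC50 taken from dose-response curves. Fold change = IC50 without modulator / IC50 with modulator. Parental HEK293/pcDNA3.1 tested for reference. N = 2−4 independent experiments, mean ± SEM.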

The nature of series [14]: Reversal of P-gp-mediated mitoxantrone-resistance in human LCC6MDR cells after 5 days by MTS assay. The series is classed as cell-based. The settings on record: 120 h.
For series [15], the species on record is Homo sapiens. The experiment in a line: Reduction in P-gp-mediated drug uptake in human MDA435/LCC6MDR cells at 100 uM for 120 mins by HPLC analysis relative to parental cells. It counts as cell-based. The method in brief: (§2)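 7.5 × 10⁶ LCC6 or LCC6MDR cells in 5 mL DMEM incubated with compound at 10 or 100 μM for 120 min at 37 °C. Cells washed, lysed by freeze–thaw in acetonitrile with 20% formic acid, and processed. Compound quantified by normal-phase HPLC-UV at 315 nm against a chloroform calibration curve of 0.25–25 μg/mL. N = 1–2.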

The species named for series [16] is Homo sapiens. The experiment in a line: Reduction in P-gp-mediated drug uptake in human MDA435/LCC6MDR cells at 10 uM for 120 mins by HPLC analysis relative to parental cells. It counts as cell-based. The procedure, abridged: as §2
Series [17] addresses Multidrug resistance-associated protein 1 (Homo sapiens, UniProt P33527). The series can be described thus: Inhibition of MRP1-mediated doxorubicin resistance in human 2008/MRP1 cells assessed as fold decrease in doxorubicin IC50 for cytotoxic activity at 0.5 uM after 5 days by MTS assay relative to parental cell. The settings on record: 2008/mrp1, 120 h. It counts as cell-based.

T1 sequence (P08183 whole entry): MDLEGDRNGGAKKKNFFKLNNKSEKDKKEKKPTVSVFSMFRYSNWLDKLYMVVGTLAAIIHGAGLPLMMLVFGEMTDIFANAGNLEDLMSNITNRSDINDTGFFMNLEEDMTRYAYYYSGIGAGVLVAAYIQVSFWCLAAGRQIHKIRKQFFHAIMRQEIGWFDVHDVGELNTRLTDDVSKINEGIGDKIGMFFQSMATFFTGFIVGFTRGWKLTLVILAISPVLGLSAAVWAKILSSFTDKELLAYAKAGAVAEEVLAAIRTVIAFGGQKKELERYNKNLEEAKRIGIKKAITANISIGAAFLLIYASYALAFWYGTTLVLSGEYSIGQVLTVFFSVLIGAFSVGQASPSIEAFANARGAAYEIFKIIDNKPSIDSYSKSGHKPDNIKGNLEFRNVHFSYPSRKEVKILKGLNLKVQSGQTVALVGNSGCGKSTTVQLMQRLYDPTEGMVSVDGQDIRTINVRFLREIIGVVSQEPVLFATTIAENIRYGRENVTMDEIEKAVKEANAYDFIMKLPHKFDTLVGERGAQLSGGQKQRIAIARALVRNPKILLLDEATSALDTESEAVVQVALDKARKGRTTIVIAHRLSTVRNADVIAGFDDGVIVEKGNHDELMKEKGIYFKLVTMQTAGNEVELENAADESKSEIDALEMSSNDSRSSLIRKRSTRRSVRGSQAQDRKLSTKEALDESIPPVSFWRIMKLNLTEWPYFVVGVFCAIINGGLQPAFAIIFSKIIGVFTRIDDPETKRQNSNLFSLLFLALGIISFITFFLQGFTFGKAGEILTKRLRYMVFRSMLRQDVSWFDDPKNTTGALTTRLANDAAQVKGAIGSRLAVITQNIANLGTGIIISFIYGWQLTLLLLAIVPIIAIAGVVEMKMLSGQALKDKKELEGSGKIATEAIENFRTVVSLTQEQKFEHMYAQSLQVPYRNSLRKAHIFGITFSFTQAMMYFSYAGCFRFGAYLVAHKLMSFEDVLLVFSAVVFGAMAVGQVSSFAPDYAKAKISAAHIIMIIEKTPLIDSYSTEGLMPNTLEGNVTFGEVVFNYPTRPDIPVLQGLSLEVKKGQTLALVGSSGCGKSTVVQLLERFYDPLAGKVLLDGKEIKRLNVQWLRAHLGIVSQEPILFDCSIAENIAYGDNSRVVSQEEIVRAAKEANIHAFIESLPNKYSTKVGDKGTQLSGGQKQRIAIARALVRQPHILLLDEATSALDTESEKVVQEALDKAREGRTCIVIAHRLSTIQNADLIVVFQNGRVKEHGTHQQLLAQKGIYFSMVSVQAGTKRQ
Chain of Multidrug resistance-associated protein 1 (P33527 whole entry): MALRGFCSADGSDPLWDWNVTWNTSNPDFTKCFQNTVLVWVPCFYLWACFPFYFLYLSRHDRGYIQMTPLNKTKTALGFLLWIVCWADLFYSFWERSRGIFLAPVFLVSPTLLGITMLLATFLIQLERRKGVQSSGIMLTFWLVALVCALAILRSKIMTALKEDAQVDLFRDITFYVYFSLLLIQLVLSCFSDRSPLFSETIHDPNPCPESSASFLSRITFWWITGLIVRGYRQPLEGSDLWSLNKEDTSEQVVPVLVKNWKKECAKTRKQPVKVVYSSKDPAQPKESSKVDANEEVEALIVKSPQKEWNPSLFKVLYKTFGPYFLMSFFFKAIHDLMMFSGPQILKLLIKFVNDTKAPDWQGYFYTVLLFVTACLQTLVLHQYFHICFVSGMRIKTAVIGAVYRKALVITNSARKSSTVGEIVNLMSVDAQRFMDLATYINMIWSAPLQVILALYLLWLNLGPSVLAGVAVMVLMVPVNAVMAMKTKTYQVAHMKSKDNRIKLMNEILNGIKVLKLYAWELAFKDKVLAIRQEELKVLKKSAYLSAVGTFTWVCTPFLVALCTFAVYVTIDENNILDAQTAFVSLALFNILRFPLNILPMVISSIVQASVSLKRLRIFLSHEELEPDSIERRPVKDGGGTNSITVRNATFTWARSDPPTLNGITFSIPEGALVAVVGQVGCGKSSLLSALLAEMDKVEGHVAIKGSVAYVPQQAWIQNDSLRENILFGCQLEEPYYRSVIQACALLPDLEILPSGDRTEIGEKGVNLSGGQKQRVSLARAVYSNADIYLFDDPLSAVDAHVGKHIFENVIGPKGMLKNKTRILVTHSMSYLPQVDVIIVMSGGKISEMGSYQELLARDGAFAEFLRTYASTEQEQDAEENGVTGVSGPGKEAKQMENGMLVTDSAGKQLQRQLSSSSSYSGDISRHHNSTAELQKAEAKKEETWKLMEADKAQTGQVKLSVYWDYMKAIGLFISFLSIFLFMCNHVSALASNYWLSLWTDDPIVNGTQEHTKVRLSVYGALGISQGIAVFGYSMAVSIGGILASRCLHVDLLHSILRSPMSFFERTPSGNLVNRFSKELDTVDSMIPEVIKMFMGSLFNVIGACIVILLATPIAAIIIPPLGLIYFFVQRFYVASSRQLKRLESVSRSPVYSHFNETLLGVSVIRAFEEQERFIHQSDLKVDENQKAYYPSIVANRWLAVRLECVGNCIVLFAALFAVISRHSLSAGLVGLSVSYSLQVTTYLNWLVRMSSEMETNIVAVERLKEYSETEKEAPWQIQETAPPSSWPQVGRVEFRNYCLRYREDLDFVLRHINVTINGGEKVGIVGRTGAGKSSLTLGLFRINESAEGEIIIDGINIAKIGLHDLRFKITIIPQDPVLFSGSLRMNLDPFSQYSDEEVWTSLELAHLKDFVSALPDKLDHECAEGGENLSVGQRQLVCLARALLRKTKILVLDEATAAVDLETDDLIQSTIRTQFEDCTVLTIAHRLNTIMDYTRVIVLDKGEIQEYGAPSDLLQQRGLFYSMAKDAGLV
Chain of P-gp (ABCB1) (P08183 whole entry): as the sequence (P08183 whole entry) above

In general, IC50 refers to the concentration that inhibits the measured activity by half. For orientation: EC50 means the midpoint of the concentration-response curve. As to `O=c1cc(-c2ccc(OCCOCCN(CCOCCOc3ccc(-c4cc(=O)c5ccccc5o4)cc3)Cc3ccc(F)cc3)cc2)oc2ccccc12`, the IC50 is 19.7 µM in the series on L929, over 83 µM with MDR and over 100 µM in series [5]. The EC50 in series [1] worked out at 255 nM. Further, the Ratio was 109 in the series listed under Homo sapiens [2] and 31.2 in the series listed under Homo sapiens [3]. The selectivity ratio in series [4] is 77.3.

As usually defined, the Ki is the equilibrium dissociation constant of an inhibitor or competing ligand from its target. In the case of `O=c1cc(-c2ccc(OCCOCCN(CCOCCOc3ccc(-c4cc(=O)c5ccccc5o4)cc3)Cc3ccccc3)cc2)oc2ccccc12`, the Ki in series [6] worked out at 280 nM; in series [9], 340 nM. In addition, the 50% inhibitory concentration (IC50) in the series with L929 was 85 µM; with MDR, over 63 µM; in series [5], over 75 µM. Moreover, the EC50 came out at 173 nM in [7]; 131 nM in series [8]; 148 nM in series [1]; 95 nM in series [11]; 179 nM in series [12]; 90 nM in [14]. Moreover, on P-gp (ABCB1), the fold induction at 200 µM was 2.7. For the same molecule, the MIC in series [10] worked out at 0.5 µM (≈ 0.362 µg/mL). For the same molecule, the “inhibition (INH)” value in series [10] is “Dose-dependent effect”. The Ratio in the series filed under Homo sapiens [2] came to 139; in series [13] it was 3.8; in the series listed under Homo sapiens [3], 58.9; in series [17], 2.1. Besides, the fold change (FC) in the series filed under Homo sapiens [15] amounted to 2.1; in the series filed under Homo sapiens [16], 1.7. Also, the selectivity ratio in series [4] came out at 574.

For `O=c1cc(-c2ccc(OCCOCCN(CCOCCOc3ccc(-c4cc(=O)c5ccccc5o4)cc3)Cc3ccc(C(F)(F)F)cc3)cc2)oc2ccccc12`, the half-maximal inhibitory concentration (IC50) was 32.7 µM in the series with L929, over 100 µM in the series on MDR and over 100 µM in [5]. Besides, the EC50 in [1] was determined as 150 nM. In addition, the Ratio worked out at 90.1 in the series filed under Homo sapiens [2] and 37.3 in the series filed under Homo sapiens [3]. Further, in [4], the selectivity ratio came to 218.

On to `COc1ccc(CCN(C)CCCC(C#N)(c2ccc(OC)c(OC)c2)C(C)C)cc1OC` (configuration not stated), for which, in series [10], the MIC was 8 µM (≈ 3.64 µg/mL) and the “inhibition (INH)” value is “Dose-dependent effect”.

As for `O=c1cc(-c2ccc(OCCOCCN(CCOCCOc3ccc(-c4cc(=O)c5ccccc5o4)cc3)Cc3cccc(F)c3)cc2)oc2ccccc12`, the IC50 in the series with L929 is over 87 µM; with MDR it was over 100 µM; in [5], over 100 µM. Moreover, the EC50 in series [1] turned out to be 258 nM. In addition, the Ratio in the series listed under Homo sapiens [2] turned out to be 118; in the series listed under Homo sapiens [3] it was 36.5. The selectivity ratio in series [4] is over 337.

Regarding `O=c1cc(-c2ccc(OCCOCCN(CCOCCOc3ccc(-c4cc(=O)c5ccccc5o4)cc3)Cc3ccc([N+](=O)[O-])cc3)cc2)oc2ccccc12`, the IC50 in the series on L929 is 88 µM; in the series with MDR it was over 90 µM; in [5], 86.8 µM. In addition, the EC50 in series [1] is 189 nM. The results for the Ratio in the series listed under Homo sapiens [2] and in the series listed under Homo sapiens [3] were 128 and 43.7, respectively. Further, the selectivity ratio in [4] is 466.

For `O=c1cc(-c2ccc(OCCOCCNCCOCCOc3ccc(-c4cc(=O)c5ccccc5o4)cc3)cc2)oc2ccccc12`, the IC50 in the series on L929 came out at 5.9 µM; with MDR it was 2.4 µM; in [5] it was 3.3 µM. Further, in [1], the EC50 worked out at 305 nM. Moreover, the Ratio is 139 in the series listed under Homo sapiens [2] and 72.9 in the series listed under Homo sapiens [3]. The selectivity ratio in series [4] stood at 19.3.

As to `CC(C)(C)OC(=O)N(CCOCCOc1ccc(-c2cc(=O)c3ccccc3o2)cc1)CCOCCOc1ccc(-c2cc(=O)c3ccccc3o2)cc1`, the results for the IC50 (in the series on L929; in the series with MDR; in [5]) were 11.1 µM, 6.2 µM and 8 µM, respectively. The EC50 in [1] was 320 nM. For the same molecule, the Ratio in the series filed under Homo sapiens [2] turned out to be 69.6; in the series listed under Homo sapiens [3], 11.1. In [4], the selectivity ratio turned out to be 34.7.

Turning to `CCN(CCOCCOc1ccc(-c2cc(=O)c3ccccc3o2)cc1)CCOCCOc1ccc(-c2cc(=O)c3ccccc3o2)cc1`, the IC50 stood at 6.9 µM in the series with L929, 17.3 µM in the series on MDR and 10.3 µM in series [5]. Besides, the EC50 in [1] came to 200 nM. The Ratio in the series filed under Homo sapiens [2] was 95.7; in the series listed under Homo sapiens [3], 26.9. The selectivity ratio in series [4] worked out at 34.5.
